The list is not random: actives were taken first. Their share in the collection is about 2%.
EBI2 block – EBI2 receptor antagonists, beta-arrestin recruitment, primary screen, cell-based, luminescence, 7a,25-OHC stimulation, uHTS. G-protein coupled receptor 183 (Homo sapiens), P32249. 7a,25-OHC stimulated. inhibition, % at 5 µM. 360,000 compounds, 0.81% hits; in the data active means inhibition above about 38%;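 further: enzyme fragment complementation signal reports receptor beta-arrestin coupling in cells; 0% = agonist plus DMSO wells and 100% = wells without agonist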
GAA850 FXN act – FXN promoter activators, primary screen, cell-based, luciferase luminescence, HEK293 lucGAA850. 360,000 compounds, 0.56% hits. AID 540364, 2011. activation, % at 6 µM. HEK293 lucGAA850 FXN promoter luciferase reporter, 24 h; percent of 10 µM SAHA response;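 active means activation above the average of all compounds screened plus 3 SD, cutoff fixed separately per campaign, cut at about 7.5% in these data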;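 further: 0% = DMSO wells and 100% = 10 µM SAHA wells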
APJ antagonist – antagonists of human apelin receptor APJ, primary screen, CHO-K1 cells, beta-arrestin complementation, luminescence; P35414; inhibition, % at 20 µM; 330,000 compounds, 0.32% hits;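 active means inhibition above about 40% at 20 µM, limit read from the data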;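 further: cells challenged with 10 nM apelin-13 agonist together with compound; plate controls were apelin-13 plus DMSO wells for no effect and DMSO wells lacking apelin-13 for full effect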
Target sequence (P35414 whole entry, looked up): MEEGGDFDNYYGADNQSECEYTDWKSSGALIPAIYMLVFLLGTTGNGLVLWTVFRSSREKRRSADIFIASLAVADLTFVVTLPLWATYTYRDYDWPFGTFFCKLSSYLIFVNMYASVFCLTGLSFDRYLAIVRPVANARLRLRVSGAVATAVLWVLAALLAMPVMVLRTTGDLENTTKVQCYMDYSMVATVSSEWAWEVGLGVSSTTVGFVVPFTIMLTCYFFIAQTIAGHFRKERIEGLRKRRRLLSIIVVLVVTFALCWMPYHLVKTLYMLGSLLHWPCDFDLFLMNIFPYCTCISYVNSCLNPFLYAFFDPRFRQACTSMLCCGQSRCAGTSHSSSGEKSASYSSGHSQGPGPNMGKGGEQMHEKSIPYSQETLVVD
APJ ag – agonists of human apelin receptor APJ, primary screen, CHO-K1 cells, PathHunter beta-arrestin, luminescence; 330,000 compounds, 0.11% hits; 0% DMSO wells, 100% apelin; activation, % at 20 µM; P35414;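 active means activation more than six SD over the plate average, tested at 20 µM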;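 further: 0% = DMSO alone and 100% = apelin-13 at 10 nM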
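Material: engineered CHO-K1 APJ arrestin reporter cells; amount: 1000 CHO-K1 reporter cells seeded per well; incubation: compound stimulation 90 min at 25 °C, detection 60 min; signal: luminescent beta-gal fragment complementation, chemiluminescent substrate; read-out basis: APJ agonist activity; controls: DMSO-only wells as negative, 10 nM Apelin-13 as positive control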
CXCR6 block – CXCR6 receptor inhibitors, primary screen, cell-based, beta-arrestin, luminescence, CHO-K1 PathHunter, 1536-well; C-X-C chemokine receptor type 6 (Homo sapiens), O00574; inhibition, % at 20 µM; 360,000 compounds, 0.36% hits; AID 602244, 2012; in the data active means inhibition above about 34%, passing the limit was not always enough;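 further: antagonist mode with CXCL16 agonist at 10 nM final; 0% = 10 nM CXCL16 with DMSO and 100% = unstimulated wells without agonist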
CCR6 antag – CCR6 receptor antagonists, primary screen, cell-based, CHO-K1, luminescence, beta-arrestin, uHTS | inhibition, % at 20 µM | 340,000 compounds, 0.49% hits | CHO-K1 CCR6 PathHunter beta-arrestin, CCL20-stimulated;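 active means compounds whose inhibition of the agonist-driven luminescence signal at 20 µM reaches about 50%, limit read from the data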;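 further: cells stimulated with CCL20 at 14 nM final; plate controls were DMSO with CCL20 for no effect and DMSO without agonist for full effect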
EBI2 antag conf – EBI2 antagonist hit retest, beta-arrestin, confirmation, cell-based, single concentration, luminescence, 7a,25-OHC stimulation; 2,400 compounds, 29% hits; shares compounds with EBI2 block; inhibition, % at 5 µM; 7a,25-OHC antagonism;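 active means inhibition of at least 50%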
EBI2 ag – EBI2 agonist activity of antagonist hits, confirmation, counter-screen for EBI2 antagonist project, cell-based, single concentration, agonist mode, luminescence; shares compounds with EBI2 block; EBI2-expressing cells, 60 min; 0% vehicle, 100% 7α,25-dihydroxycholesterol control; activation, % at 5 µM; 2,400 tested, under 10 active;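 active means activation of at least 50%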
bGal cs – E. coli beta-galactosidase enzyme inhibition, confirmation, counter-screen for EBI2 antagonist project, biochemical, luminescence, single concentration; shares compounds with EBI2 block; purified beta-galactosidase, luminescent Galacton Star, 15 min; inhibition, % at 5 µM; 2,400 compounds, 1% hits;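 active means replicate-average signal at least 3 plate SD below neutral wells, shown as high inhibition, flagging enzyme-inhibiting false positives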;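 further: 0% = DMSO wells with enzyme and 100% = wells lacking enzyme; higher means stronger loss of beta-gal luminescence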
Numbers without * were called inactive; x = no result shown.

SMILES	EBI2 block	GAA850 FXN act	APJ antagonist	APJ ag	CXCR6 block	CCR6 antag	EBI2 antag conf	EBI2 ag	bGal cs
COC(=O)Cc1ccc(NC(=O)c2ccc3c(c2)C(=O)N(Cc2ccco2)C3=O)cc1	52*	0	-8	-2	-8	10	24	2	9
COc1ccc(Cl)cc1NC(=O)CN(C)C(=O)c1n[nH]c2ccccc12	-2	1	8	-2	1	1	x	x	x
CCn1c(=O)cc(C(=O)OC)sc1=Nc1ccc(F)c(F)c1	51*	5	13	-1	8	14	53*	2	6
O=C1COc2ccc(-c3csc(=Nc4ccc(OC(F)F)cc4)n3CC3CCCO3)cc2N1 (centres undefined)	70*	1	26	-4	38	72*	55*	-2	-15
CCCCC[C@@H](C)N1C[C@@H](COCc2ccccc2)Oc2cc(N3CC[C@@H](O)C3)ccc2S1(=O)=O	45*	x	x	x	11	x	21	-2	-11
Cc1c(N2C(=O)/C(=C3/C(=O)N(C)c4ccccc43)SC2=S)c(=O)n(-c2ccccc2)n1C	8	1	-10	-1	28	37	x	x	x
Cc1cccc(C)c1N1CCN(C(=O)Nc2ccc3c(c2)OCCO3)CC1	64*	-4	-5	1	-4	8	54*	0	7
O=C(CSc1nnc(-c2ccc(O)cc2)n1Cc1ccccc1)NNC(=O)c1ccc(Br)cc1	89*	1	-6	-3	2	2	87*	-1	-7
Cc1c(C(=O)NCCC#N)sc(=O)n1Cc1ccccc1F	-1	0	x	x	3	x	x	x	x
O=[N+]([O-])c1ccc(N2CCCCC2)cc1NCCOc1ccccc1	44*	3	27	-2	9	20	35	-1	-10
CC(C)CNC(=O)COc1ccc(Sc2ccc(OCC(=O)NCC(C)C)cc2)cc1	4	-2	3	2	2	8	x	x	x
O=C(/C=C/c1ccccc1)N1CCN(c2cccc(Cl)n2)CC1	91*	-1	5	-2	2	10	82*	0	-20
Cn1c(=O)c2[nH]c(C(O)c3ccc(Cl)cc3)nc2n(C)c1=O (centres undefined)	-9	-1	x	x	0	3	x	x	x
CCOc1ccc2ccccc2c1/C=N/NC(=O)c1ccncc1	2	3	12	-1	1	7	x	x	x
CCCC(=O)N1CCCC1(C)C(=O)Nc1ccc2nc(C)ccc2c1 (centres undefined)	1	-1	x	x	-9	x	x	x	x
Cc1nc(CSc2ccc(Cl)cc2)cc(NCc2ccccc2)n1	47*	3	5	-1	-4	11	20	0	-1
Cc1ccc(S(=O)(=O)N2CCCCC2)cc1NC(=O)Cc1cccs1	-9	1	13	-1	-5	11	x	x	x
C=CCNc1nc(NCCOc2ccccc2Cl)c2sc(-c3ccccc3)cc2n1	42*	-3	x	x	12	x	31	-2	-7
N#C/C(=N\Nc1ccccc1)C(N)=S	-15	-2	22	-6	12	15	x	x	x
O=C(/C=C/c1ccc(F)cc1)N1CCN(c2ccccn2)CC1	91*	4	4	-4	-9	12	81*	1	1
CN1C(=O)c2ccc(C(=O)Nc3ccc4c(c3)OCO4)cc2C1=O	45*	0	8	3	4	-9	-1	0	-11
COc1cccc(N2CCN(C(=O)c3cc(-c4ccc(F)cc4)[nH]c3C)CC2)c1	89*	0	-2	-1	-4	-6	69*	-1	-14
O=C(NCc1ccncc1)[C@@H]1CCCN1C(=O)[C@H]1CCCN1C(=O)c1ccccc1	-6	x	x	x	4	x	x	x	x
Cc1ccccc1NS(=O)(=O)c1ccc(S(=O)(=O)N2CCCC2)cc1	-4	1	x	x	0	x	x	x	x
COc1ccc(C(C)=O)cc1CSc1nc2ccccc2c(=O)n1-c1ccccc1C	44*	3	1	4	12	2	23	1	7
SMILES	EBI2 block	GAA850 FXN act	APJ antagonist	APJ ag	CXCR6 block	CCR6 antag	EBI2 antag conf	EBI2 ag	bGal cs
CCOc1ccc2nc(COC(=O)c3cccs3)c(C(=O)c3ccccc3)[n+]([O-])c2c1	47*	2	5	-2	4	14	24	0	7
Cc1ccc(/C=C/C(=O)Nc2ccc(O)c3c(=O)cc(-c4ccccc4Cl)oc23)cc1	44*	1	7	-3	5	8	27	0	7
COc1ccc(/C=C/c2c(-c3ccc(OC)cc3)sc3ccc(N4CCOCC4)cc23)cc1	50*	1	-13	9	2	1	-2	-1	-11
O=C(NCc1ccc(Cl)cc1)c1ccc(S(=O)(=O)N2CCCCC2)cc1	49*	3	-11	-1	5	10	33	-1	-19
CN(C)CCCNc1nc2cc(-c3ccc4c(ccn4C)c3)sc2c(=O)n1C	-4	3	x	x	5	x	x	x	x
O=C(Nc1ccccc1)c1ccc2nc(-c3ccco3)c(-c3ccco3)nc2c1	8	1	-7	-2	9	27	x	x	x
Cc1ccc2oc(=O)c3cnn(CC(=O)N4CCc5ccccc5C4)c3c2c1	47*	1	23	-1	4	15	15	-1	-13
Cc1ccc(-c2nc3cc(C)c(Br)c(C)n3c2Cc2cccc(F)c2)cc1	17	x	x	x	4	x	x	x	x
O=C(NCc1ccccc1)C1c2ccccc2OCC(=O)N1Cc1cccnc1 (centres undefined)	-11	x	x	x	-3	x	x	x	x
O=C(/C=C/c1ccc2c(c1)OCO2)N1CCN(c2ccc(Cl)cc2)CC1	47*	1	1	3	-2	-12	29	2	5
